# Test results as given in ChEMBL document CHEMBL3102812 (J Med Chem, 2013).
# The source made the active and inactive calls. The calls are words filed in the database; no cut-off is given here.
# Assays:
# [1] = Partition coefficient, log D of the compound at pH 7.4 by chromatographic method; details: octanol/water
# Mus musculus [2] = assay: Toxicity in Swiss mouse at 20 mg/kg, po; details: in vivo
# [3] = Kinetic aqueous solubility of the compound in phosphate buffer at pH 6.5 by nephelometric analysis
# Cytochrome P450 3A4 = Cytochrome P450 3A4 (Homo sapiens, UniProt P08684); assay: Inhibition of CYP3A4 in human liver microsomes assessed as 6beta-hydroxylation of testosterone
# Chain of Cytochrome P450 3A4 (P08684 whole entry): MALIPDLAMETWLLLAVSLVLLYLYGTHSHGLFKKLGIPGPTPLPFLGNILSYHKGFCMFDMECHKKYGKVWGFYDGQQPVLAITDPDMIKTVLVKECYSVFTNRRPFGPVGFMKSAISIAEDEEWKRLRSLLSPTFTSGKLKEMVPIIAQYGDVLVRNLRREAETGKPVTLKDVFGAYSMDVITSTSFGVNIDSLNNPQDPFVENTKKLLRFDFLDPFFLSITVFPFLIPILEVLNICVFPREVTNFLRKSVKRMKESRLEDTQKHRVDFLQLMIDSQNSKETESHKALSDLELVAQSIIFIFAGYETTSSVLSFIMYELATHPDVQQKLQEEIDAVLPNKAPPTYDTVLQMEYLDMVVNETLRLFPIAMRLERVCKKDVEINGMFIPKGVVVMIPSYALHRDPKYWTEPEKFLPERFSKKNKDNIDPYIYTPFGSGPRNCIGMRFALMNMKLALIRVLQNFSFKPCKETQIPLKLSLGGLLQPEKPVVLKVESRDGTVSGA
# Trypanosoma cruzi [4] = assay: Antitrypanosomal activity against Trypanosoma cruzi Tulahuen 6 amastigotes infected in rat L6 cells after 96 hrs by colorimetric method; format: functional, organism-based; details: Tulahuen 6, L6, 96 h
# [5] = Kinetic aqueous solubility of the compound in phosphate buffer at pH 2 by nephelometric analysis; details: for solubility kinetic: phosphate buffer
# Trypanosoma cruzi [6] = assay: Antitrypanosomal activity against Trypanosoma cruzi Tulahuen 6 infected in Swiss mouse assessed as reduction in blood parasitemia at 20 mg/kg, po qd administered on day 8 post-infection for 10 days by microscopic analysis; format: functional, organism-based; set-up: dose 20 mg/kg
# In short: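 Infected Swiss mice dosed orally at 20 mg/kg once daily for up to 10 days starting day 8 pi; blood parasitemia followed by microscopy throughout dosing, scored as cleared or not during the dosing period.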
# Mus musculus [7] = assay: Toxicity in Swiss mouse assessed as weight loss at 25 mg/kg, po bid for 2.5 days; format: organism-based; set-up: dose 25 mg/kg, route oral; details: in vivo, 60 h
# In short: (§1)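 Acute toxicity by stepwise cumulative oral dosing in two mice per compound: 25 and/or 50 mg/kg twice daily for 2.5 days to […]; animals observed for 1 week after the last dose for adverse effects and weight loss.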
# [8] = Half life in Swiss mouse at 2 mg/kg, iv by LC/MS analysis; format: ADME, organism-based; set-up: dose 2 mg/kg, route intravenous; details: in vivo
# Mus musculus [9] = assay: Oral bioavailability in Swiss mouse at 20 mg/kg by LC/MS analysis; format: ADME, organism-based; details: in vivo
# [10] = Half life in Swiss mouse at 20 mg/kg, po by LC/MS analysis; format: ADME, organism-based; set-up: dose 20 mg/kg, route oral; details: in vivo
# Trypanosoma cruzi [11] = assay: Antitrypanosomal activity against Trypanosoma cruzi Tulahuen 6 infected in Swiss mouse assessed as mouse survival at 10 mg/kg, po qd administered on day 8 post-infection for 20 days measured on day 28 post-infection by microscopic analysis; format: functional, organism-based; set-up: dose 10 mg/kg
# In short: (§2)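 Outbred female Swiss mice (~8 weeks) infected with mouse-passaged Tulahuen TcVI trypomastigotes; oral dosing once daily for 20 days from day 8 post-infection, suspension in 0.5% HPMC, 0.4% Tween 80, 0.5% benzyl alcohol, 5% DMSO in water; blood parasitemia by microscopy (LOD 20 000 parasites/mL); mice with recurring parasitemia euthanized; survival counted per starting group; 10-day untreated period days 28–37.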
# Trypanosoma cruzi [12] = assay: Antitrypanosomal activity against Trypanosoma cruzi Tulahuen 6 infected in Swiss mouse assessed as mouse survival at 5 mg/kg, po qd administered on day 8 post-infection measured on same day by microscopic analysis; format: functional, organism-based; set-up: dose 5 mg/kg
# Trypanosoma cruzi [13] = assay: Antitrypanosomal activity against Trypanosoma cruzi Tulahuen 6 infected in Swiss mouse at 5 mg/kg, po qd administered on day 8 post-infection for 20 days followed by 10 days non-treatment period followed by three cycles of immunosuppression measured on day 58 post-infection by PCR analysis; format: functional, organism-based; set-up: dose 5 mg/kg
# Mus musculus [14] = assay: Toxicity in Swiss mouse assessed as weight loss at 50 mg/kg, po bid for 2.5 days; format: organism-based; set-up: dose 50 mg/kg, route oral; details: in vivo, 60 h; in short: as §1
# [15] = Volume of distribution at steady state in Swiss mouse at 2 mg/kg, iv and 20 mg/kg, po by LC/MS analysis; format: ADME, organism-based; details: in vivo, read-out: Vdss
# Trypanosoma cruzi [16] = assay: Antitrypanosomal activity against Trypanosoma cruzi Tulahuen 6 infected in Swiss mouse assessed as mouse survival at 10 mg/kg, po qd administered on day 8 post-infection measured on same day by microscopic analysis; format: functional, organism-based; set-up: dose 10 mg/kg
# Trypanosoma cruzi [17] = assay: Antitrypanosomal activity against Trypanosoma cruzi Tulahuen 6 infected in Swiss mouse assessed as mouse survival at 10 mg/kg, po qd administered on day 8 post-infection for 20 days followed by 10 days non-treatment measured on day 37 post-infection by microscopic analysis; format: functional, organism-based; set-up: dose 10 mg/kg
# Trypanosoma cruzi [18] = assay: Antitrypanosomal activity against Trypanosoma cruzi Tulahuen 6 infected in Swiss mouse assessed as mouse survival at 5 mg/kg, po qd administered on day 8 post-infection for 20 days followed by 10 days non-treatment measured on day 37 post-infection by microscopic analysis; format: functional, organism-based; set-up: dose 5 mg/kg
# [19] = Plasma clearance in Swiss mouse at 2 mg/kg, iv and 20 mg/kg, po by LC/MS analysis; format: ADME, organism-based
# Trypanosoma cruzi [20] = assay: Antitrypanosomal activity against Trypanosoma cruzi Tulahuen 6 infected in Swiss mouse assessed as mouse survival at 5 mg/kg, po qd administered on day 8 post-infection for 20 days measured on day 28 post-infection by microscopic analysis; format: functional, organism-based; set-up: dose 5 mg/kg
# Trypanosoma cruzi [21] = assay: Antitrypanosomal activity against Trypanosoma cruzi Tulahuen 6 infected in Swiss mouse assessed as mouse survival at 20 mg/kg, po qd administered on day 8 post-infection measured on same day by microscopic analysis; format: functional, organism-based; set-up: dose 20 mg/kg
# Trypanosoma cruzi [22] = assay: Antitrypanosomal activity against Trypanosoma cruzi Tulahuen 6 infected in Swiss mouse assessed as mouse survival at 20 mg/kg, po qd administered on day 8 post-infection for 20 days followed by 10 days non-treatment measured on day 37 post-infection by microscopic analysis; format: functional, organism-based; set-up: dose 20 mg/kg; in short: as §2
# Trypanosoma cruzi [23] = assay: Antitrypanosomal activity against Trypanosoma cruzi Tulahuen 6 infected in Swiss mouse at 20 mg/kg, po qd administered on day 8 post-infection for 20 days followed by 10 days non-treatment period followed by three cycles of immunosuppression measured on day 58 post-infection by PCR analysis; format: functional, organism-based; set-up: dose 20 mg/kg
# Trypanosoma cruzi [24] = assay: Antitrypanosomal activity against Trypanosoma cruzi Tulahuen 6 infected in Swiss mouse assessed as mouse survival at 20 mg/kg, po qd administered on day 8 post-infection for 20 days measured on day 28 post-infection by microscopic analysis; format: functional, organism-based; set-up: dose 20 mg/kg
Structure (SMILES),chromatographic logD [1],Activity (Mus musculus [2]),solubility kinetic [3] [µg/mL],IC50 (Cytochrome P450 3A4) [nM],IC50 (Trypanosoma cruzi [4]) [nM],solubility kinetic [5] [µg/mL],Activity (Trypanosoma cruzi [6]),also measured
FC(F)(F)c1ccc(N(c2cncnc2)C2CCN(c3ccc(C(F)(F)F)cn3)CC2)cc1,4.9,Non-toxic,< 1.6,6300,5,12.5,–,–
N#Cc1ccc(C(c2cccnc2)N2CCC(NC(=O)c3ccccc3)CC2)cc1 (stereo not given),–,Non-toxic,–,–,24,–,inactive,–
CS(=O)(=O)c1ccc(N2CCN(C(=O)C(c3ccc(C#N)cc3)c3cccnc3)CC2)cc1 (stereo not given),2.4,Non-toxic,3.1,> 20000,24,25,–,–
Cc1ncsc1C(=O)N1CCC(NC(c2ccc(C(F)(F)F)cc2)c2cccnc2)CC1 (stereo not given),–,Non-toxic,–,–,58,–,inactive,–
FC(F)(F)c1ccc(N(c2cccnc2)C2CCN(c3ccc(Cl)cc3)CC2)cc1,> 5.3,–,< 1.6,–,–,> 100,–,–
O=C([C@@H](c1ccc(Cl)cc1)c1cccnc1)N1CCN(c2ccc(C(F)(F)F)cc2)CC1,4.5,Non-toxic,1.6,15000,–,> 100,–,Activity (Mus musculus [7]): Non-toxic; half-life [8]: 5.9 h; F (Mus musculus [9]): 64%; half-life [10]: 8.2 h; Activity (Trypanosoma cruzi [11]): Active; Activity (Trypanosoma cruzi [12]): Active; Activity (Trypanosoma cruzi [13]): inactive; Activity (Mus musculus [14]): Non-toxic; Vd [15]: 4.2 L/kg; Activity (Trypanosoma cruzi [16]): Active; Activity (Trypanosoma cruzi [17]): Active; Activity (Trypanosoma cruzi [18]): Active; clearance [19]: 7.7 mL/min/kg; Activity (Trypanosoma cruzi [20]): Active
Cc1cc(C(=O)NC2CCN(C(c3ccc(C#N)cc3)c3cccnc3)CC2)n(C)n1 (stereo not given),–,Non-toxic,–,–,47,–,inactive,–
N#Cc1ccc(N(c2cccnc2)C2CCN(c3ccc(C(F)(F)F)cc3)CC2)cc1,4.7,Non-toxic,< 1.6,–,3,25,–,–
N#Cc1cccc(N2CCC(NC(c3cccnc3)c3ccc(Cl)cc3F)CC2)c1 (stereo not given),–,Non-toxic,–,–,13,–,inactive,–
N#Cc1ccc(C(c2cccnc2)N2CCC(NC(=O)c3c(F)cccc3F)CC2)cc1 (stereo not given),–,Non-toxic,–,–,19,–,inactive,–
FC(F)(F)c1ccc(N2CCC(N(c3ccc(C(F)(F)F)cc3)c3cccnc3)CC2)cc1,–,–,–,–,17,–,–,–
O=C(C(c1ccc(Cl)cc1)c1cccnc1)N1CCN(c2ccc(C(F)(F)F)nc2)CC1 (stereo not given),3.7,Non-toxic,6.3,> 20000,8,50,–,–
CC(C)(C)CC(=O)N1CCC(N(c2ccc(Cl)cc2)c2cccnc2)CC1,4.2,–,6.3,–,–,> 100,–,–
N#Cc1ccc(C(C(=O)N2CCN(c3ccc(C(F)(F)F)nc3)CC2)c2cccnc2)cc1 (stereo not given),3,–,25,> 20000,–,> 100,–,–
O=C(C(c1ccc(Cl)cc1)c1cccnc1)N1CCN(c2ccc(C(F)(F)F)cn2)CC1 (stereo not given),4.2,Non-toxic,3.1,7000,12,–,–,Kinetic solubility ([5]; buffer): 25 µg/mL
Cc1ccccc1CN1CCC(N(c2ccc(C(F)(F)F)cc2)c2cccnc2)CC1,> 5.3,–,3.1,–,–,> 100,–,–
CC[C@@H]([C@H](C)O)n1ncn(-c2ccc(N3CCN(c4ccc(OC[C@@H]5CO[C@@](Cn6cncn6)(c6ccc(F)cc6F)C5)cc4)CC3)cc2)c1=O [POSACONAZOLE],–,Non-toxic,–,–,1,–,Active,Activity (Trypanosoma cruzi [21]): Active; Activity (Trypanosoma cruzi [11]): Active; Activity (Trypanosoma cruzi [22]): Active; Activity (Trypanosoma cruzi [23]): Active
N#Cc1ccc(C(O)(c2ccc(C(F)(F)F)cc2)c2cccnc2)c(F)c1 (stereo not given),–,Non-toxic,–,–,–,–,Active,–
FC(F)(F)c1ccc(N(c2cccnc2)C2CCN(c3ccc(C(F)(F)F)cn3)CC2)cc1,> 5.3,Non-toxic,< 1.6,–,17,> 100,Active,Activity (Mus musculus [7]): Non-toxic; half-life [8]: 8.6 h; Activity (Trypanosoma cruzi [21]): Active; F (Mus musculus [9]): 95%; half-life [10]: 12.5 h; Activity (Mus musculus [14]): Non-toxic; Vd [15]: 4.4 L/kg; clearance [19]: 8.1 mL/min/kg; Activity (Trypanosoma cruzi [23]): Active
CS(=O)(=O)c1ccc(N2CCN(C(=O)C(c3ccc(Cl)cc3)c3cccnc3)CC2)cc1 (stereo not given),3,Non-toxic,6.3,4000,2,> 100,–,–
N#Cc1ccccc1N1CCC(N(c2ccc(C(F)(F)F)cc2)c2cccnc2)CC1,4.9,–,< 1.6,5200,–,> 100,–,–
CS(=O)(=O)c1ccc(N2CCC(N(c3ccc(C#N)cc3)c3cccnc3)CC2)cc1,3,Non-toxic,< 1.6,12000,2,25,–,–
N#Cc1ccc(C(O)(c2ccc(C(F)(F)F)cc2)c2cccnc2)cc1 (stereo not given),–,Non-toxic,–,–,–,–,Active,–
N#Cc1ccc(C(C(=O)N2CCN(c3ccc(C(F)(F)F)cn3)CC2)c2cccnc2)cc1 (stereo not given),3.5,Non-toxic,6.3,> 20000,12,50,–,–
N#Cc1ccc(C(C(=O)N2CCN(c3ccc(C(F)(F)F)cc3)CC2)c2cccnc2)cc1 (stereo not given),3.8,Non-toxic,3.1,> 20000,12,> 100,–,–
O=C([C@H](c1ccc(Cl)cc1)c1cccnc1)N1CCN(c2ccc(C(F)(F)F)cc2)CC1,4.5,–,1.6,17000,–,> 100,–,–
O=C(C(c1ccc(Cl)cc1)c1cccnc1)N1CCN(c2ccc(C(F)(F)F)cc2)CC1 (racemic),4.5,Non-toxic,1.6,16000,–,> 100,Active,Activity (Mus musculus [7]): Non-toxic; Activity (Trypanosoma cruzi [21]): Active; Activity (Mus musculus [14]): Non-toxic; Activity (Trypanosoma cruzi [24]): Active; Activity (Trypanosoma cruzi [22]): Active; Activity (Trypanosoma cruzi [23]): inactive
Fc1cc(Cl)ccc1C(NC1CCN(c2ccc(C(F)(F)F)cc2)CC1)c1cccnc1 (stereo not given),–,Non-toxic,–,–,11,–,Active,–
